Assay results: paper PMC7688577 (FASEB journal : official publication of the Federation of …, 2020)

How the values were obtained:
WT rhodopsin = test: Rhodopsin immunoblot of NIH3T3; format: cell-based, mouse; conditions: 10 μM MTX plus 100 nM BafA1, 24 h
Procedure, shortened: (§1)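 Cells were seeded at 5 × 10⁵/well in 6-well plates for 17 h, then given fresh medium with test compound and inhibitor. Protein was measured by A280. Rhodopsin blots loaded 100 μg (P23H line) or 20 μg (WT line), run on 10% and 16% SDS-PAGE and transferred to nitrocellulose. Membranes were blocked 1 h in 5% BSA/PBS-0.05% Tween 20, probed with primary overnight at 4 °C and secondary 1 h at RT, with chemiluminescent detection.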

P23H rhodopsin [1] = target: T1, P23H rhodopsin (Mus musculus, UniProt P15409, P23H); test: Image-based; format: cell-based
P23H rhodopsin [2] = target: T1, P23H rhodopsin; test: Rhodopsin immunoblot of NIH3T3; format: cell-based; conditions: 10 μM MTX plus 100 nM BafA1, 24 h
Procedure, shortened: as §1

P23H rhodopsin [3] = target: T1, P23H rhodopsin; test: Non-radioactive pulse-chase assay in NIH3T3; format: cell-based; conditions: 10 μM
Procedure, shortened: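 Non-radioactive pulse-chase. Cells (3 × 10⁵/well, 24-well) were grown overnight, starved in Met-free DMEM for 1 h, then pulsed with 50 μM L-AHA for 4 h (50 μM Met as negative control). Chase was 24 h in DMEM with 2 mM Met ± 10 μM test compound. Lysates (200 μg) were clicked with 5 μM BTN-sDIBO for 1 h at 37 °C, immunoprecipitated with 1D4, eluted at pH 2.8, dot-blotted and probed with HRP-streptavidin. Values normalized to DMSO on the same membrane; N=3, unpaired two-tailed t-test.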

[4] = test system: chymotrypsin-like proteasome activity; test: Proteasome activity assay; format: cell-based; conditions: NIH3T3(RHO^P23H/GFP) and NIH3T3(RHO^WT/GFP) cells, MTX 0.0195 to 10 μM, 24 h
Procedure, shortened: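 Cells were seeded at 2500/well in 384-well plates and after 3 h treated for 24 h with test compound at 0.0195–10 μM final. Controls were 0.1% DMSO (100%) and 5 μM MG-132 for 8 h (0%). Proteasome-Glo reagent with Suc-LLVY-Glo substrate was added, shaken 2 min and held 24 min at RT. Luminescence gave chymotrypsin-like activity, normalized to the controls.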

Rho^P23H/+ mice [5] = test: Retinal immunohistochemistry; format: in vivo, mouse
Procedure, shortened: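 Rho^P23H/+ mice received intravitreal test compound (25 or 100 pmol) in one eye and PBS in the fellow eye. Dosing was either a single injection at PND 15, with eyes enucleated at PND 33, or four weekly injections from PND 15, with enucleation at PND 46. Retinae were processed for rhodopsin immunohistochemistry and ONL nuclear counts. Age-matched Rho^+/+ mice served as normal controls.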

Rho^P23H/+ mice [6] = test: Electroretinogram; format: in vivo, mouse
Procedure, shortened: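 Rho^P23H/+ mice (homozygous knock-in crossed with C57BL/6J). Test compound given by intravitreal injection to one eye, PBS to the other. Dosing was a single 25 or 100 pmol at PND 15 with ERG at PND 32, or four weekly injections (PND 15, 22, 29, 36) with ERG at PND 44. Scotopic ERG used eight flashes. Photopic ERG used six flashes (0.01–30 cd·s/m²) after 5 min adaptation to 10 cd/m², on that background. Age-matched Rho^+/+ controls. Two-way ANOVA.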

[7] = target: P23H rhodopsin fused with Renilla luciferase (Mus musculus, UniProt P15409, P23H); test: Rluc reporter assay in Hek293; format: cell-based; conditions: HEK293, read-out: Rluc assay Hek293 (RHO^P23H-Rluc) Efficacy
P23H rhodopsin [8] = target: T1, P23H rhodopsin; test: Rhodopsin dot blot of NIH3T3; format: cell-based; conditions: NIH3T3(RHO^P23H/GFP) cells, 10 μM, 24 h, vs DMSO control
Procedure, shortened: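 NIH3T3(RHO^P23H/GFP) cells were seeded at 2.5 × 10⁴/well in 96-well plates, attached 4 h, then given medium with 2× test compound to reach 10 μM final for 24 h. Cells were PBS-washed and lysed in RIPA with protease inhibitors plus 6 s sonication. Of each well's lysate, 90% was dotted on nitrocellulose, air-dried and probed with 0.1 μg/mL HRP-1D4. Densitometry was normalized to DMSO.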

Rho^P23H/+ mice [9] = test: Immunoblot of LC3 and SQSTM1/p62 in retinae after IVI; format: in vivo, mouse; conditions: 25 pmol IVI at PND 15, 48 h after treatment
Procedure, shortened: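 Rho^P23H/+ mice received a 25 pmol/eye intravitreal injection of test compound at PND 15, with PBS in the contralateral eye. Retinae were taken 48 h later, and 30 μg of lysate was immunoblotted for SQSTM1/p62 and LC3 with β-actin as loading control. Blotting used SDS-PAGE, nitrocellulose transfer, 1 h blocking in 5% BSA/PBS-0.05% Tween 20, primary antibody overnight at 4 °C, secondary 1 h at RT, and chemiluminescent detection.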

RHO transcripts = test: qPCR of RHO transcripts in NIH3T3; format: cell-based, mouse; conditions: 10 μM, 24 h
Procedure, shortened: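 NIH3T3 cells stably expressing WT or P23H rhodopsin (GFP lines) were seeded in 24-well plates at 2.5×10⁵ cells/well and cultured overnight at 37 °C, 5% CO₂. They were then exposed to test compound in culture medium for 24 h. RNA was precipitated by centrifugation at 12,000×g for 10 min at 4 °C, washed with 75% ethanol, air-dried and dissolved in nuclease-free water before qPCR.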

[10] = test system: rhodopsin mutants (T4R, P23H, P53R, C110Y, D190N, P267L); format: cell-based, mouse; conditions: U2OS cells
Procedure, shortened: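 U2OS stable lines expressed WT or mutant mouse rhodopsin fused to Venus. Cells were transfected with pcDNA3.1 Zeo constructs, kept 48 h in DMEM/10% FBS, then selected with 400 μg/mL Zeocin. Stable cells were treated with test compound at 10 μM and immunostained for rhodopsin.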

[11] = Estimated vitreous concentration after intravitreal injection, rabbit; conditions: 1.76 μmol, vitreous cavity about 1.5 mL, ref [70]
[12] = single IVI 25 pmol at PND 15, IHC at PND 33
[13] = single IVI 100 pmol at PND 15, ERG at PND 32

CN(Cc1cnc2nc(N)nc(N)c2n1)c1ccc(C(=O)N[C@@H](CCC(=O)O)C(=O)O)cc1 [CL-009, methotrexate]
WT rhodopsin level under BafA1 and MTX co-treatment (immunoblot) (WT rhodopsin): accumulation
Mean intensity of P23H rhodopsin immunostaining per cell (P23H rhodopsin [1]; MTX alone): reduced in an MTX dose-dependent manner
Emax (P23H rhodopsin [1]; NIH3T3, 24 h, read-out: Image-based assay NIH3T3 (RHO^P23H/GFP) Efficacy): 36%
MTX induced P23H rhodopsin clearance under co-treatment with BafA1 (immunoblot) (P23H rhodopsin [2]): abolished
BTN-AHA labeled P23H rhodopsin at 24 h of chase in comparison to DMSO control (P23H rhodopsin [3]): significantly reduced
Chymotrypsin-like proteasome activity [4]: did not affect
Retinal degeneration caused by MTX (Rho^P23H/+ mice [5]; 100 pmol IVI, Rho^P23H/+ mice): did not see obvious retinal degeneration
Nucleus number in the ONL vs PBS group, superior side (Rho^P23H/+ mice [5]; four IVIs of 25 pmol, IHC at PND 46): higher
ONL nucleus number, either side of the retina (Rho^P23H/+ mice [5]; [12]): No change
Total rhodopsin level and rhodopsin in the OS compared to PBS control, superior side (Rho^P23H/+ mice [5]; [12]): significant increase
Multi-flash scotopic and photopic b-waves compared to PBS control group (Rho^P23H/+ mice [6]; four weekly IVIs starting at PND 15 (25 pmol per treatment), ERG at PND 44): significantly increased
Photopic ERG responses vs PBS treated or non-treated eyes (Rho^P23H/+ mice [6]; single IVI 25 pmol at PND 15, ERG at PND 32): higher
Multi-flash scotopic ERG a- and b-waves vs PBS or non-treated eyes (Rho^P23H/+ mice [6]; [13]): no effect
Photopic ERG responses vs PBS treated or non-treated eyes (Rho^P23H/+ mice [6]; [13]): did not show any effects
Ratio of scotopic and photopic b- to a-wave amplitudes (Rho^P23H/+ mice [6]; single IVI at PND 15, ERG at PND 32): not affected
Emax [7]: 53%
Rho protein level (Dot blot) (P23H rhodopsin [8]): Down
LC3-II level in retinae compared to PBS control (Rho^P23H/+ mice [9]): increase
SQSTM1/p62 level in retinae compared to PBS control (Rho^P23H/+ mice [9]): decrease
Rho mRNA level (qPCR) (RHO transcripts; NIH3T3(RHO^P23H/GFP) cells, vs DMSO control): No Change
WT and P23H rhodopsin transcripts in comparison to DMSO control (RHO transcripts; both NIH3T3(RHO^P23H/GFP) and NIH3T3(RHO^WT/GFP) cells): did not affect
Rhodopsin immunofluorescence in cells expressing the P23H, C110Y, D190N and P267L mutants [10]: dose-dependent reductions
Final concentration in vitreous [11]: about 1 mM
